The subject of series [1] is CHO. Briefly: Cytotoxicity against CHO cells. In kind it is cell-based. Conditions: Cricetulus griseus. Summed up: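 CHO cells in RPMI 1640 with 10% fetal calf serum, 25 mM HEPES and gentamicin were grown to 50% confluency. Compounds from 10 mg/mL DMSO stocks were added as a serial dilution series, with DMSO-only controls. After 48 h, MTT was added for 1 h and formazan dissolved in DMSO. Absorbance at 650 nm; IC50 by nonlinear regression of dose–response.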

The test system of series [2] is Plasmodium falciparum. Description: Antimalarial activity against Plasmodium falciparum 3D7. The series is classed as functional, organism-based. In short, it runs like this:
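Parasites grown in human O+ erythrocytes in RPMI 1640 with 10% human serum and 50 µM hypoxanthine. Compounds from 10 mg/mL DMSO stocks were serially 2-fold diluted and added to culture at 2% hematocrit and 2% parasitemia. Incubation was 48 h at 37 °C under 95% N2/3% CO2/2% O2.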

A short description of series [3]: Inhibition of Plasmodium falciparum ODCase.
For series [4], the system named is Plasmodium falciparum.
Series [5] relates to Methanothermobacter thermautotrophicus.
Series [6] can be described thus: Inhibition of Methanobacterium thermoautotrophicum ODCase. Set-up: species or system Methanothermobacter thermautotrophicus.
A short description of series [7]: Stability assessed as half life of hydrolysis. The series is classed as physicochemical.
Series [8] in a line: Inhibition of Plasmodium vivax ODCase. In short, it runs like this: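 Calorimetric assay of P. vivax ODCase: enzyme (50 or 70 nM) was mixed with inhibitor (40–250 µM) in 50 mM Tris with 1 mM DTT, and activity was started by a single OMP injection to a final 12 µM. Competitive Ki was determined. For time-dependent inactivation, 50 µM enzyme was incubated at 25 °C in Tris pH 8.0 with 37.5–75 mM inhibitor for 1–48 h, then diluted 1000-fold and assayed.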

Structures are written as SMILES.

In general, IC50 refers to the concentration needed to halve the response being measured. A higher IC50 goes with a need for much substance. As usually defined, the Ki is the dissociation constant of the complex between target and ligand, obtained from inhibition or displacement. Read a high Ki as weaker binding. One may read the half-life as the time in which the quantity being followed falls by half.

As to `CN(C)c1cc(=O)[nH]c(=O)n1[C@@H]1O[C@H](CO)[C@@H](O)[C@H]1O`, the figures for the IC50 in series [1] and in series [2] were 68.3 µM and 31.7 µM, respectively.
In the case of `O=c1cc(I)n([C@@H]2O[C@H](CO)[C@@H](O)[C@H]2O)c(=O)[nH]1`, the half-maximal inhibitory concentration (IC50) in series [1] is 366 µM; in series [2] it was 6.2 µM.
Regarding `Nc1cc(=O)[nH]c(=O)n1[C@@H]1O[C@H](CO)[C@@H](O)[C@H]1O`, the 50% inhibitory concentration (IC50) in series [1] and in series [2] was above 1500 µM each time.
Take `CNc1cc(=O)[nH]c(=O)n1[C@@H]1O[C@H](CO)[C@@H](O)[C@H]1O`: the 50% inhibitory concentration (IC50) in series [1] was determined as 71.9 µM; in series [2] it was 28.5 µM.
On to `[N-]=[N+]=Nc1cc(=O)[nH]c(=O)n1[C@@H]1O[C@H](COP(=O)(O)O)[C@@H](O)[C@H]1O`, for which the values for the Ki in series [3] and in series [6] were 2 µM and 0.19 µM, respectively. Also, the KI stood at 7.3 µM in series [4] and 0.63 µM in series [5]. Further, the Kinact in series [4] is 0.35 h⁻¹; in series [5] it was 61.2 h⁻¹.
For the molecule `N#Cc1cc(=O)[nH]c(=O)n1[C@@H]1O[C@H](CO)[C@@H](O)[C@H]1O`, the IC50 in series [1] is above 1500 µM; in series [2] it was 446 µM.
Regarding `N#Cc1cc(=O)[nH]c(=O)n1[C@@H]1O[C@H](COP(=O)(O)O)[C@@H](O)[C@H]1O`, the half-life in series [7] was 5 h. This molecule returned a Ki in series [8] of 62 µM.
In the case of `Cc1cc(=O)[nH]c(=O)n1[C@@H]1O[C@H](CO)[C@@H](O)[C@H]1O`, the IC50 is above 1160 µM in series [1] and 530 µM in series [2].
In the case of `[N-]=[N+]=Nc1cc(=O)[nH]c(=O)n1[C@@H]1O[C@H](CO)[C@@H](O)[C@H]1O`, the concentration for half-maximal inhibition (IC50) in series [1] is above 1500 µM; in series [2] it was 1230 µM.
For `Cc1cc(=O)[nH]c(=O)n1[C@@H]1O[C@H](COP(=O)(O)O)[C@@H](O)[C@H]1O`, the inhibitory constant (Ki) in series [3] is 34.1 µM; in series [8] it was 22.4 µM.

The record behind these values is ChEMBL document CHEMBL1140735, “Structure-activity relationships of C6-uridine derivatives targeting plasmodia orotidine monophosphate decarboxylase” (J Med Chem, 2008).
